Measurements reported in paper PMC4862586 (The New England journal of medicine, 2015).

How the values were obtained:
[1] = system: patients with relapsed CLL; test: Phase 1–2 multicenter study: safety, adverse events; format: in vivo
[2] = system: relapsed CLL; test: Phase 1–2 multicenter study: clinical response; format: in vivo, human; conditions: for Resolution of B symptoms: 16 patients with B symptoms at baseline
[3] = Pharmacokinetics in patients, cycle 1, non-compartmental analysis; format: in vivo; conditions: human, po
[4] = system: phosphorylated Btk; test: Phosphorylation of Btk by intracellular flow cytometry; format: in vivo, human; conditions: respective time points across all cohorts
Outline: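 Patients with relapsed CLL received oral drug continuously at 100, 175, 250 or 400 mg once daily (dose escalation) or 100 mg twice daily (phase 2 expansion). Phosphorylated Btk in blood samples was measured by intracellular flow cytometry.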

[5] = system: platelet aggregation; test: Platelet aggregation derived from blood of patients; format: in vivo, human; conditions: blood of patients receiving the drug
[6] = system: pro-inflammatory cytokines; test: Pro-inflammatory cytokine levels in patients; format: in vivo, human; conditions: from baseline to day 28 of treatment
Outline: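 Patients with relapsed CLL were dosed orally and continuously at 100–400 mg once daily or 100 mg twice daily. Change in serum cytokines from baseline was tested by Wilcoxon signed-rank. Only patients with baseline and every follow-up value were included, and there was no multiplicity adjustment.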

[7] = Serum immunoglobulins and immune cell numbers over time in patients; format: in vivo
[8] = system: primary CLL cells; test: B-cell receptor signaling in primary CLL cells; format: cell-based, human
[9] = system: EGFR; test: EGFR signaling; format: cell-based
[10] = molecular target: T1, Itk (Homo sapiens, UniProt Q08881); test: Itk inhibition; format: cell-based
T1 sequence (Q08881 1-620): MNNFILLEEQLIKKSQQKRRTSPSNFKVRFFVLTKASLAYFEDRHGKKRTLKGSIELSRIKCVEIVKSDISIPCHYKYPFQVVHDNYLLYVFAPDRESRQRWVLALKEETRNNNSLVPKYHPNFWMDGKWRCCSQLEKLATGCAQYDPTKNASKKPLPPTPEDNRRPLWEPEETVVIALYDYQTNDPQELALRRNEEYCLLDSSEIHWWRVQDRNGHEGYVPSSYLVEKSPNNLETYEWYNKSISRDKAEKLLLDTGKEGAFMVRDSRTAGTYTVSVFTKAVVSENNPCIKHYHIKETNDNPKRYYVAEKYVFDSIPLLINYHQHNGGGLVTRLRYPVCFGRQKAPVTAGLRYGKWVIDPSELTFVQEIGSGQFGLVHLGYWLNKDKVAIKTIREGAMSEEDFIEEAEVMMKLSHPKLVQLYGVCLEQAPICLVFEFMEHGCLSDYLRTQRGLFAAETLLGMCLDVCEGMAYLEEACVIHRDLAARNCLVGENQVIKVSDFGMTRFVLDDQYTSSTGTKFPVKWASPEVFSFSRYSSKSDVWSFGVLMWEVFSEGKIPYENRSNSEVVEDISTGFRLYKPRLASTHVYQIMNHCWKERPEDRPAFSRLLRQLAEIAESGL

[11] = system: natural killer cells; format: cell-based, human; conditions: obinutuzumab-coated CLL cells
[12] = system: naturally occurring canine B-cell lymphomas; conditions: cited from earlier work
[13] = system: CLL; conditions: cited from earlier work
[14] = all patients, median follow-up 14.3 months

## CC#CC(=O)N1CCC[C@H]1c1nc(-c2ccc(C(=O)Nc3ccccn3)cc2)c2c(N)nccn12 [acalabrutinib, Acalabrutinib]
[1]; N=61
  Grade 5 event of pneumonia: † The all-grade column includes one patient with a Grade 5 event of pneumonia.
[1]; human, in vivo
  Adverse event Arthralgia, All Grades: 10 (16) number of patients (percent)
  Adverse event Arthralgia, Grades 1–2: 9 (15) number of patients (percent)
  Adverse event Arthralgia, Grades 3–4: 1 (2) number of patients (percent)
  Adverse event Contusion, All Grades: 11 (18) number of patients (percent)
  Adverse event Contusion, Grades 1–2: 11 (18) number of patients (percent)
  Adverse event Contusion, Grades 3–4: 0 (0) number of patients (percent)
  Adverse event Decreased weight, All Grades: 10 (16) number of patients (percent)
  Adverse event Decreased weight, Grades 1–2: 10 (16) number of patients (percent)
  Adverse event Decreased weight, Grades 3–4: 0 (0) number of patients (percent)
  Adverse event Diarrhea, All Grades: 24 (39) number of patients (percent)
  Adverse event Diarrhea, Grades 1–2: 23 (38) number of patients (percent)
  Adverse event Diarrhea, Grades 3–4: 1 (2) number of patients (percent)
  Adverse event Fatigue, All Grades: 13 (21) number of patients (percent)
  Adverse event Fatigue, Grades 1–2: 11 (18) number of patients (percent)
  Adverse event Fatigue, Grades 3–4: 2 (3) number of patients (percent)
  Adverse event Headache, All Grades: 26 (43) number of patients (percent)
  Adverse event Headache, Grades 1–2: 26 (43) number of patients (percent)
  Adverse event Headache, Grades 3–4: 0 (0) number of patients (percent)
  Adverse event Hypertension, All Grades: 12 (20) number of patients (percent)
  Adverse event Hypertension, Grades 1–2: 8 (13) number of patients (percent)
  Adverse event Hypertension, Grades 3–4: 4 (7) number of patients (percent)
  Adverse event Increased weight, All Grades: 16 (26) number of patients (percent)
  Adverse event Increased weight, Grades 1–2: 15 (25) number of patients (percent)
  Adverse event Increased weight, Grades 3–4: 1 (2) number of patients (percent)
  Adverse event Nausea, All Grades: 12 (20) number of patients (percent)
  Adverse event Nausea, Grades 1–2: 12 (20) number of patients (percent)
  Adverse event Nausea, Grades 3–4: 0 (0) number of patients (percent)
  Adverse event Peripheral edema, All Grades: 13 (21) number of patients (percent)
  Adverse event Peripheral edema, Grades 1–2: 13 (21) number of patients (percent)
  Adverse event Peripheral edema, Grades 3–4: 0 (0) number of patients (percent)
  Adverse event Petechiae, All Grades: 10 (16) number of patients (percent)
  Adverse event Petechiae, Grades 1–2: 10 (16) number of patients (percent)
  Adverse event Petechiae, Grades 3–4: 0 (0) number of patients (percent)
  Adverse event Pyrexia, All Grades: 14 (23) number of patients (percent)
  Adverse event Pyrexia, Grades 1–2: 12 (20) number of patients (percent)
  Adverse event Pyrexia, Grades 3–4: 2 (3) number of patients (percent)
  Adverse event Upper respiratory tract infection, All Grades: 14 (23) number of patients (percent)
  Adverse event Upper respiratory tract infection, Grades 1–2: 14 (23) number of patients (percent)
  Adverse event Upper respiratory tract infection, Grades 3–4: 0 (0) number of patients (percent)
  Most common adverse events: diarrhea: 39%
  Most common adverse events: headache: 43%
  Most common adverse events: increased weight: 26%
  Most common adverse events: pyrexia: 23%
  Most common adverse events: upper respiratory tract infection: 23%
[1]; in vivo
  Dose-limiting toxicities: No dose-limiting toxicities
  Major hemorrhage or atrial fibrillation: No major hemorrhage or atrial fibrillation
  Severe diarrhea, rash, arthralgia/myalgia, bruising and bleeding events: rare
  Tolerability of long-term therapy: well tolerated
[2]; 4 patients with prior idelalisib therapy
  Response rate: 100%
[2]; by cycle 4
  Resolution of B symptoms: 88 % of patients
[2]; by cycle 9
  Resolution of B symptoms: 100 % of patients
[2]; 18 patients with del(17)(p13.1)
  Response rate: 100%
[2]; 59 of 60 patients
  Patients experiencing reduction in lymphadenopathy: 98%
[2]; a death from pneumonia (13 months) and a single progression (16 months)
  Progression-free survival events: 2 events
[2]; [14]
  Best overall response rate (partial response and partial response with lymphocytosis): 95%
  Partial response with lymphocytosis: 10%
  Stable disease: 5%
[2]; median follow-up 14.3 months
  Cases of Richter’s transformation: No cases
[2]; patients with baseline cytopenia
  Improvements in hemoglobin levels, platelet count and absolute neutrophil count: noted in the great majority of patients
[3]; in vivo
  Absorption and elimination: rapidly absorbed and eliminated
[3]; plasma
  half-life: ~1 h
[4]
  Phosphorylated Btk after treatment: complete loss of phosphorylated Btk
[5]
  Platelet aggregation: not the former
[6]
  Pro-inflammatory cytokines: decreased significantly
[7]; excluding patients receiving intravenous immunoglobulin
  Serum IgG, IgA and IgM over time: did not demonstrate significant change
[7]; human, in vivo
  T cell (CD4+, CD8+), natural killer cell and monocyte numbers over time: no clinically significant change
[8]
  Inhibition of B-cell receptor signaling: dose-dependent inhibition
[9]
  Inhibition of EGFR signaling: does not inhibit
[10]
  Itk inhibition: lack of Itk inhibition
[11]
  Inhibition of antibody-mediated killing by natural killer cells: does not inhibit
[12]
  Clinical responses: objective clinical responses

## C=CC(=O)Nc1cccc(Nc2nc(Nc3ccc(OCCOC)cc3)ncc2F)c1 [CC-292]
[13]; CLL
  Clinical results: inferior clinical results compared with ibrutinib
[13]; human, in vivo
  Tolerability: well tolerated
